Source: ChEMBL document CHEMBL4680104, “Structure-Based Optimization of Small-Molecule Inhibitors for the β-Catenin/B-Cell Lymphoma 9 Protein-Protein Interaction” (J Med Chem, 2018)
The source made the active and inactive calls. The calls are words filed in the database; no cut-off is given here.

Tests used:
[1] = Effect on HPRT mRNA expression in human SW480 cells at 2 uM incubated for 24 hrs by qPCR analysis relative to control; assay type: ADME, cell-based; settings: read-out: FC
Method in brief: (§1)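 SW480 cells at 1 × 10^6/mL were treated with inhibitor for 24 h. Total RNA was extracted with TRIzol and cDNA made by first-strand synthesis. SYBR green qPCR used human HPRT primers, with CT values normalised to GAPDH as internal reference. Performed in triplicate.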

[2] = Effect on HPRT mRNA expression in human SW480 cells at 4 uM incubated for 24 hrs by qPCR analysis relative to control; assay type: ADME, cell-based; settings: read-out: FC; method in brief: as §1
[3] = Inhibition of protein interaction between beta-catenin D145A mutant (unknown origin)/N-terminal biotinylated human BCL9 ( 350 to 375 residues) incubated for 1 hr by Alpha-screen competitive inhibition assay
[4] = Inhibition of protein interaction between beta-catenin D145A/E155A mutant (unknown origin)/N-terminal biotinylated human BCL9 ( 350 to 375 residues) incubated for 1 hr by Alpha-screen competitive inhibition assay
[5] = Inhibition of protein interaction between beta-catenin K181A mutant (unknown origin)/N-terminal biotinylated human BCL9 ( 350 to 375 residues) incubated for 1 hr by Alpha-screen competitive inhibition assay
[6] = target: T1, beta-catenin-B-cell lymphoma 9 protein complex (Homo sapiens) (UniProt P35222+O00512); test: Inhibition of protein interaction between beta-catenin /BCL9 in human SW480 cells assessed as reduction in Wnt target genes by measuring Axin2 mRNA expression incubated for 24 hrs by qPCR analysis; assay type: cell-based
Method in brief: (§2)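 SW480 cells at 1 × 10^6/mL were treated with a range of inhibitor concentrations for 24 h. Total RNA was extracted with TRIzol and reverse-transcribed to cDNA. SYBR Green qPCR was run for Axin2, LEF1 and cyclin D1, with HPRT as a non-target housekeeping gene. CT values were normalized to GAPDH. Triplicate.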

[7] = target: T1, beta-catenin-B-cell lymphoma 9 protein complex (Homo sapiens); test: Inhibition of protein interaction between beta-catenin /BCL9 in human SW480 cells assessed as reduction in Wnt target genes by measuring cyclin D1 mRNA expression incubated for 24 hrs by qPCR analysis; assay type: cell-based; method in brief: as §2
[8] = target: T1, beta-catenin-B-cell lymphoma 9 protein complex (Homo sapiens); test: Inhibition of protein interaction between beta-catenin /BCL9 in human SW480 cells assessed as reduction in Wnt target genes by measuring LEF1 mRNA expression incubated for 24 hrs by qPCR analysis; assay type: cell-based; method in brief: as §2
[9] = target: T1, beta-catenin-B-cell lymphoma 9 protein complex (Homo sapiens); test: Inhibition of protein interaction between beta-catenin /BCL9 in human SW480 cells assessed as reduction in active form of beta-catenin expression incubated for 24 hrs by Western blot analysis; assay type: cell-based
Method in brief: (§3)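 SW480 cells at 1 × 10^6 cells/mL were treated with a range of inhibitor concentrations for 24 h. Cells were lysed in Tris/NaCl/NP-40/deoxycholate/SDS buffer with protease inhibitors. Lysates were run on 8% SDS-PAGE and blotted to nitrocellulose. Blots were probed overnight at 4 °C for total β-catenin (mostly the E-cadherin-bound pool), active β-catenin (dephosphorylated S37/T41), cyclin D1, c-myc and β-tubulin. Detection used infrared secondary antibodies. Duplicate.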

[10] = Effect on HPRT mRNA expression in human SW480 cells at 1 uM incubated for 24 hrs by qPCR analysis relative to control; assay type: ADME, cell-based; settings: read-out: FC; method in brief: as §1
[11] = Inhibition of protein interaction between C-terminal 6x-histidine tagged full-length beta-catenin (1 to 781 residues) (unknown origin)/N-terminal biotinylated human E-cadherin (824 to 877 residues) incubated for 1 hr by Alpha-screen competitive inhibition assay
Method in brief: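 Full-length β-catenin (residues 1–781) with a C-terminal His6 tag was expressed in E. coli BL21(DE3) after IPTG induction at 20 °C. It was purified by Ni-NTA, anion-exchange and size-exclusion chromatography. For the assay, 40 nM β-catenin was preincubated for 30 min at 4 °C with 5 nM biotinylated BCL9 or 10 nM biotinylated E-cadherin. Inhibitor was then added for 1 h at 4 °C, followed by 10 μg/mL donor and acceptor beads for 1 h at 4 °C. IC50 was obtained by nonlinear fit and converted to Ki by the Nikolovska-Coleska method. Triplicate, mean ± SD.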

SW480 [12] = test: Cytotoxic activity in human SW480 cells at 800 uM incubated for 4 hrs by LDH release assay; assay type: cell-based; settings: sw480, 4 h
Method in brief: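 SW480 cells were seeded at 2 × 10^4 cells/well and kept overnight at 37 °C. They were then exposed to a range of inhibitor concentrations for 4 h. LDH in the culture supernatant was measured with a diagnostic kit by absorbance at 490 nm. Percent cytotoxicity was calculated from experimental release against maximum release, with background subtracted. Run in triplicate.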

SW480 [13] = test: Effect on E-cadherin-bound beta-catenin levels in human SW480 cells at 25 to 100 uM incubated for 24 hrs by Western blot analysis; assay type: functional, cell-based; settings: dose 25-100 µM; method in brief: as §3
[14] = target: T1, beta-catenin-B-cell lymphoma 9 protein complex (Homo sapiens); test: Inhibition of protein interaction between full-length beta-catenin (unknown origin) / full-length BCL9 (unknown origin) in human HCT-116 cell lysates incubated for 4 hrs by co-immunoprecipitation assay; assay type: subcellular
Method in brief: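 HCT116 cells were lysed in 50 mM Tris pH 7.4, 150 mM NaCl, 1% NP-40, 2 mM EDTA and protease inhibitors. Lysates were incubated with a range of inhibitor concentrations for 4 h at 4 °C and precleared on protein A/G agarose. β-Catenin was immunoprecipitated overnight at 4 °C and captured on A/G beads for 3 h. Beads were washed five times and run on 8% SDS-PAGE. Blots were probed for BCL9 and E-cadherin.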

[15] = target: T1, beta-catenin-B-cell lymphoma 9 protein complex (Homo sapiens); test: Inhibition of protein interaction between full-length beta-catenin (unknown origin) / full-length BCL9 (unknown origin) in human HCT-116 cells incubated for 24 hrs by co-immunoprecipitation assay; assay type: cell-based
Method in brief: (§4)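 Intact HCT116 cells at 1 × 10^6/mL were treated with a range of inhibitor concentrations for 24 h. They were then lysed in Tris pH 7.4/NaCl/NP-40/EDTA buffer with protease inhibitors and precleared on A/G agarose. Anti-β-catenin immunoprecipitation ran overnight at 4 °C, with A/G capture for 3 h and five washes. Samples were run on 8% SDS-PAGE and immunoblotted for BCL9 and E-cadherin.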

HCT-116 = test: Inhibition of protein interaction between full-length beta-catenin (unknown origin) / full-length E-cadherin (unknown origin) in human HCT-116 cells incubated for 24 hrs by co-immunoprecipitation assay; assay type: cell-based; method in brief: as §4
[16] = Effect on HPRT mRNA expression in human SW480 cells at 25 uM incubated for 24 hrs by qPCR analysis relative to control; assay type: ADME, cell-based; settings: read-out: FC; method in brief: as §1
[17] = Effect on HPRT mRNA expression in human SW480 cells at 50 uM incubated for 24 hrs by qPCR analysis relative to control; assay type: ADME, cell-based; settings: read-out: FC; method in brief: as §1
[18] = Drug level in human HCT-116 cells assessed as per million cells at 50 uM incubated for 6 hrs at 4 degC in presence of DMEM media with 10% FBS; assay type: ADME, cell-based; settings: hct-116, 6 h
Method in brief: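 Cells were incubated with 50 μM compound for 6 h in 5 mL DMEM with 10% FBS, at 37 °C or at 4 °C. Cell-bound compound was quantified by a previously described method and expressed as nmol per million cells. The 4 °C incubation was used to estimate binding to the cell membrane through nonspecific association.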

SMILES	fold induction at 2 µM [1]	fold induction at 4 µM [2]	Ki [3] [µM]	Ki [4] [µM]	Ki [5] [µM]	inhibition [6]	inhibition [7]	inhibition [8]	inhibition [9]	fold induction at 1 µM [10]	Ki [11] [µM]	Activity (SW480 [12])	Activity (SW480 [13])	inhibition [14]	inhibition [15]	inhibition (HCT-116)	fold induction at 25 µM [16]	fold induction at 50 µM [17]	Drug uptake [18] [nmol]
Cc1cc(F)ccc1-c1cc(NC(=O)c2ccc(O[C@H]3CCNC3)c(-c3ccc(F)c(F)c3)c2)ccc1O[C@H]1CCNC1.Cl.Cl	0.166	0.136																	
Cl.Cl.O=C(Nc1ccc(O[C@H]2CCNC2)c(-c2ccc(F)cc2)c1)c1ccc(O[C@H]2CCNC2)c(-c2ccc3ccsc3c2)c1	1.21	1.04	4.2	12	1.7	Dose-dependent effect	Dose-dependent effect	Dose-dependent effect	Dose-dependent effect	1.09									
Cl.Cl.O=C(Nc1ccc(O[C@H]2CCNC2)c(-c2ccc(F)cc2)c1)c1ccc(O[C@H]2CCNC2)c(-c2ccc(F)c(F)c2)c1						Dose-dependent effect	Dose-dependent effect	Dose-dependent effect											
Cl.Cl.O=C(Nc1ccc(O[C@@H]2CCNC2)c(-c2cccc(-c3nn[nH]n3)c2)c1)c1ccc(O[C@H]2CCNC2)c(-c2ccc(F)c(F)c2)c1			3	12	4.1	Dose-dependent effect	Dose-dependent effect	Dose-dependent effect	Dose-dependent effect		> 915	Non-Toxic	inactive	Dose-dependent effect	Dose-dependent effect	inactive	0.99	0.979	5.1
